Experimental data: ChEMBL document CHEMBL1765011, “Synthesis and c-Met kinase inhibition of 3,5-disubstituted and 3,5,7-trisubstituted quinolines: identification of 3-(4-acetylpiperazin-1-yl)-5-(3-nitrobenzylamino)-7- (trifluoromethyl)quinoline as a novel anticancer agent” (J Med Chem, 2011)
Activity calls are given as the source filed them. The rule behind the calls is not given here.

What was measured:
[1] = biological target: Macrophage-stimulating protein receptor (Homo sapiens, UniProt Q04912); experiment: Inhibition of RON
Summary of the method: (§1)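 ELISA on plates precoated with 20 μg/mL poly(Glu,Tyr) 4:1. Buffer: 10 μM ATP, 50 mM HEPES pH 7.4, 50 mM MgCl2, 0.5 mM MnCl2, 0.2 mM Na3VO4, 1 mM DTT, compound in 1% DMSO. Purified kinase was added and incubated 60 min at 37 °C. Phosphotyrosine was detected with PY99 then HRP anti-mouse IgG, o-phenylenediamine, A490. IC50 was taken from inhibition curves.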

[2] = biological target: Hepatocyte growth factor receptor (Mus musculus) (UniProt P16056); experiment: Inhibition of TPR-c-Met phosphorylation expressed in mouse […] cells assessed as AKT phosphorylation at 0.1 to 3 uM after 4 hrs by Western blotting; type: cell-based
Sequence of Hepatocyte growth factor receptor (Mus musculus) (P16056 whole entry): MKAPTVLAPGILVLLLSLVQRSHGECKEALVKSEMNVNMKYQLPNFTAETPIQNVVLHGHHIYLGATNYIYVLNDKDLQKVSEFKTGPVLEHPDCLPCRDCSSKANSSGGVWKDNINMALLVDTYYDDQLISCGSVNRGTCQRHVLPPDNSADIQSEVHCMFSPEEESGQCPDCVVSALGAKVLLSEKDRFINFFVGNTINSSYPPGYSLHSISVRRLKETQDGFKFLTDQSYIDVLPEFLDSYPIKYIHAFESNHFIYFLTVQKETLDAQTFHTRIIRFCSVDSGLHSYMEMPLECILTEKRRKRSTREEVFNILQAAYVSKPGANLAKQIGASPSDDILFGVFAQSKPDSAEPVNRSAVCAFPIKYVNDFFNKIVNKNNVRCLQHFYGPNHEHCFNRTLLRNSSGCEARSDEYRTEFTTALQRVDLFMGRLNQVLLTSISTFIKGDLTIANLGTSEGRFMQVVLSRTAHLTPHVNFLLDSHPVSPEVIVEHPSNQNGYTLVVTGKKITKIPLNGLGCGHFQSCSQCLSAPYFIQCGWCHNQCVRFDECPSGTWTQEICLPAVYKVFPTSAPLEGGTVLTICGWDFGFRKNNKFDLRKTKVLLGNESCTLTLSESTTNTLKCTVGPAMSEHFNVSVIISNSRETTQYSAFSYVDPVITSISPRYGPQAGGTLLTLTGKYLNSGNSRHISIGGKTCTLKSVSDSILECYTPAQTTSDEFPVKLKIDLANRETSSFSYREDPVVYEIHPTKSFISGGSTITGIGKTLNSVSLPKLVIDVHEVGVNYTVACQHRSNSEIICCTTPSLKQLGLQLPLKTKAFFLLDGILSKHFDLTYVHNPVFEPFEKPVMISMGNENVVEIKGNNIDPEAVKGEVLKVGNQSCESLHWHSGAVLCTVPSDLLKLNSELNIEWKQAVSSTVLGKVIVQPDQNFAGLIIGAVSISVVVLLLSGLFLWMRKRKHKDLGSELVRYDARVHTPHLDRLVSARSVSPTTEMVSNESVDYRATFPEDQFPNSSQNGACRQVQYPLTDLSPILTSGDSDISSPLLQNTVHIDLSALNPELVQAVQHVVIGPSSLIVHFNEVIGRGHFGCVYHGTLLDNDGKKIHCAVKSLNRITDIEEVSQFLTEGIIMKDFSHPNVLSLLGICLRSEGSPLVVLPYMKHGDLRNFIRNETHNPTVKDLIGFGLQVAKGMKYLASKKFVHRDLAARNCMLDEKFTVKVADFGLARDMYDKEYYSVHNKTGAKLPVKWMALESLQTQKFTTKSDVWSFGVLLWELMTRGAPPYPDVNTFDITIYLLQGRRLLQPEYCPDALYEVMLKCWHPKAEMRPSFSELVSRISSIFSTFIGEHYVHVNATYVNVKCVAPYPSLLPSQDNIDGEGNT
Summary of the method: (§2)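 Exponentially growing cells were exposed to compound for 4 h at 37 °C and lysed in SDS sample buffer. Lysates were resolved on 10% SDS-PAGE and blotted. Blots were probed for phospho- and total ERK1/2 and AKT, with GAPDH loading control, and detected by ECL.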

Mus musculus = experiment: Toxicity in mouse NIH/3T3 cells expressing TPR-Met xenografted nude mouse assessed as reduction in body weight at 100 mg/kg, ip qd for 14 days; type: organism-based, NIH3T3; parameters: dose 100 mg/kg, route intraperitoneal; conditions: in vivo, 336 h
SNU-5 = experiment: Antiproliferative activity against human SNU5 cells after 72 hrs; conditions: SNU-5, 72 h
[3] = biological target: T1, Hepatocyte growth factor receptor (Homo sapiens, UniProt P08581); experiment: Inhibition of c-Met phosphorylation in human MKN45 cells at 0.1 to 3 uM after 4 hrs by Western blotting; type: cell-based; conditions: MKN-45
T1 sequence (P08581 whole entry): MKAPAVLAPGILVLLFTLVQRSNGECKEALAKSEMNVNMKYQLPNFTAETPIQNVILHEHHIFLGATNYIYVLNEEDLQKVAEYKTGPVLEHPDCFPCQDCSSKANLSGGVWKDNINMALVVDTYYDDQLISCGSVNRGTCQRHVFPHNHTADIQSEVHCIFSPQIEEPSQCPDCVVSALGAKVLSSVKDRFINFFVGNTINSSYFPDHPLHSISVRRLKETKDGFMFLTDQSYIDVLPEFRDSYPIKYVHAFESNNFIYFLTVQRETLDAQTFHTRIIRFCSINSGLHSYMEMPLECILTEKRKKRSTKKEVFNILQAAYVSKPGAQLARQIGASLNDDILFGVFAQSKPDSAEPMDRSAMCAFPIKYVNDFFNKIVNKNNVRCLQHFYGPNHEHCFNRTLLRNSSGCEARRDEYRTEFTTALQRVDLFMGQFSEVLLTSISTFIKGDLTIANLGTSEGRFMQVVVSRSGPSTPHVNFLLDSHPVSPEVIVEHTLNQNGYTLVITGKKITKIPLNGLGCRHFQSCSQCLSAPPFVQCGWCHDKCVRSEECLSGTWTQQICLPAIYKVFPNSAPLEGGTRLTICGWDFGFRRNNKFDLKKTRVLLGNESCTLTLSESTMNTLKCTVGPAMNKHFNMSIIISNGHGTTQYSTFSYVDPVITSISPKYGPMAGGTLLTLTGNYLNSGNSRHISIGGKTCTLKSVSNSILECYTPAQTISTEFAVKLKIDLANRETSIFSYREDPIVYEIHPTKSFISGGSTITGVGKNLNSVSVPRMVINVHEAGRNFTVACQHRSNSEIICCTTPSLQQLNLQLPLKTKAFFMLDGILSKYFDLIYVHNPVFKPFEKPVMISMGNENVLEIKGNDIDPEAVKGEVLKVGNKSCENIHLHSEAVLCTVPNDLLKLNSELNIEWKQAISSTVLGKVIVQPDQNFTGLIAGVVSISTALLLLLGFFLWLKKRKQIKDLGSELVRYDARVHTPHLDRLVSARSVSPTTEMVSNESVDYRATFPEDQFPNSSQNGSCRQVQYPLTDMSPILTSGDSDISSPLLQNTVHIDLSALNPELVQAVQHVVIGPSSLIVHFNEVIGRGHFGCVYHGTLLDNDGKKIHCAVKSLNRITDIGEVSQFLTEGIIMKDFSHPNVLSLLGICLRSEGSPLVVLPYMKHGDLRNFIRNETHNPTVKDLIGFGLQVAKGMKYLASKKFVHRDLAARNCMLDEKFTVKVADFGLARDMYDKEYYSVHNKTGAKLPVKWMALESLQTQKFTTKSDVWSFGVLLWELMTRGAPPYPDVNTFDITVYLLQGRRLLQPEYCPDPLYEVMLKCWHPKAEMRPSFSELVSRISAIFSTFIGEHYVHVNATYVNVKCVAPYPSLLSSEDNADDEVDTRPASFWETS
Summary of the method: (§3)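 Exponentially growing cells were treated with compound for 4 h at 37 °C and lysed in SDS sample buffer. Lysates were run on 10% SDS-PAGE and blotted to nitrocellulose. Blots were probed for phospho-c-Met and total c-Met, with GAPDH as loading control, and detected by ECL.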

[4] = biological target: T1, Hepatocyte growth factor receptor; experiment: Inhibition of c-Met in human MKN45 cells assessed as ERK1/2 phosphorylation at 0.1 to 3 uM after 4 hrs by Western blotting; type: cell-based; conditions: MKN-45; summary of the method: as §2
[5] = Volume of distribution at steady state in mouse at 10 mg/kg, iv; type: ADME, organism-based; parameters: dose 10 mg/kg, route intravenous; conditions: in vivo, read-out: Vdss
[6] = biological target: Hepatocyte growth factor receptor (Mus musculus) (UniProt P16056); experiment: Inhibition of TPR-c-Met phosphorylation expressed in mouse BAF3 cells assessed as ERK1/2 phosphorylation at 0.1 to 3 uM after 4 hrs by Western blotting; type: cell-based; summary of the method: as §2
[7] = biological target: Hepatocyte growth factor receptor (Mus musculus) (UniProt P16056); experiment: Inhibition of TPR-c-Met phosphorylation expressed in mouse BAF3 cells at 0.1 to 3 uM after 4 hrs by Western blotting; type: cell-based; summary of the method: as §3
[8] = biological target: Insulin-like growth factor 1 receptor (Homo sapiens, UniProt P08069); experiment: Inhibition of IGF1R
Sequence of Insulin-like growth factor 1 receptor (P08069 31-736 limits assumed): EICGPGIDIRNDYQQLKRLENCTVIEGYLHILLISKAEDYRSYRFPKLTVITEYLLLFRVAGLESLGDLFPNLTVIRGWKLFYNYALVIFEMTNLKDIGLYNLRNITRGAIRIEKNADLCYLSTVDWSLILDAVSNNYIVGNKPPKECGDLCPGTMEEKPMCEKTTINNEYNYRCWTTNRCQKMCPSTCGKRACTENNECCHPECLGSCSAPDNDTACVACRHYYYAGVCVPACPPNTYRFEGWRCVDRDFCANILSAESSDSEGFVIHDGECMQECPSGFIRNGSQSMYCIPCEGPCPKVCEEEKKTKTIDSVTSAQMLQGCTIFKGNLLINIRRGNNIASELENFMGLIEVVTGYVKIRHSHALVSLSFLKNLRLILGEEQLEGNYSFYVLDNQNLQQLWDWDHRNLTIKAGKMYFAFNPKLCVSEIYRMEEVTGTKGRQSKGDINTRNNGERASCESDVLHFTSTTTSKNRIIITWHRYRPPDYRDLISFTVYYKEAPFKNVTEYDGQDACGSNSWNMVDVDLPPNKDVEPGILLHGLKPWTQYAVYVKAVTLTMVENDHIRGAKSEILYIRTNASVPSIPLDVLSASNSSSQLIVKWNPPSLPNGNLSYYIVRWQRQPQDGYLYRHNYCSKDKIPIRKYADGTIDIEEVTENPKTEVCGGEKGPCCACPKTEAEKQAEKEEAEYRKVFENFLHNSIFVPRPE
Sequence of Insulin-like growth factor 1 receptor (P08069 741-1367 limits assumed): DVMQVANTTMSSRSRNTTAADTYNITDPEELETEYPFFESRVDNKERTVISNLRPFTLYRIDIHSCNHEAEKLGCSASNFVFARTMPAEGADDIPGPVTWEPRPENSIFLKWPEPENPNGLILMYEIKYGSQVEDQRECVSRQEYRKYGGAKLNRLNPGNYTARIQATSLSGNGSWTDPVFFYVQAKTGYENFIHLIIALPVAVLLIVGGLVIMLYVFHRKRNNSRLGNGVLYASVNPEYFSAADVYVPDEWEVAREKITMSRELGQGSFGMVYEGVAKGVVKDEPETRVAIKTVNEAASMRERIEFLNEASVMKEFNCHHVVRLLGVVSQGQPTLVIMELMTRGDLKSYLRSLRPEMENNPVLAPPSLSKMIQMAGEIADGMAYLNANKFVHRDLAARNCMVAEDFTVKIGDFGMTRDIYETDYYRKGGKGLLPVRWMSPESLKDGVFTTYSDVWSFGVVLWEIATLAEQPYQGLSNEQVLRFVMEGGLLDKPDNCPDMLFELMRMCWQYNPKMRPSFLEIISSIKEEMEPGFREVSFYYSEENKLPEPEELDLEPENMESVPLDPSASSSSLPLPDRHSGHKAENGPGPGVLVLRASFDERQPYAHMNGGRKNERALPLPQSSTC

[9] = biological target: Platelet-derived growth factor receptor alpha (Homo sapiens, UniProt P16234); experiment: Inhibition of PDGFRalpha; summary of the method: as §1
[10] = biological target: Proto-oncogene tyrosine-protein kinase Src (Homo sapiens, UniProt P12931); experiment: Inhibition of c-Src; summary of the method: as §1
Sequence of Proto-oncogene tyrosine-protein kinase Src (P12931 2-536 limits assumed): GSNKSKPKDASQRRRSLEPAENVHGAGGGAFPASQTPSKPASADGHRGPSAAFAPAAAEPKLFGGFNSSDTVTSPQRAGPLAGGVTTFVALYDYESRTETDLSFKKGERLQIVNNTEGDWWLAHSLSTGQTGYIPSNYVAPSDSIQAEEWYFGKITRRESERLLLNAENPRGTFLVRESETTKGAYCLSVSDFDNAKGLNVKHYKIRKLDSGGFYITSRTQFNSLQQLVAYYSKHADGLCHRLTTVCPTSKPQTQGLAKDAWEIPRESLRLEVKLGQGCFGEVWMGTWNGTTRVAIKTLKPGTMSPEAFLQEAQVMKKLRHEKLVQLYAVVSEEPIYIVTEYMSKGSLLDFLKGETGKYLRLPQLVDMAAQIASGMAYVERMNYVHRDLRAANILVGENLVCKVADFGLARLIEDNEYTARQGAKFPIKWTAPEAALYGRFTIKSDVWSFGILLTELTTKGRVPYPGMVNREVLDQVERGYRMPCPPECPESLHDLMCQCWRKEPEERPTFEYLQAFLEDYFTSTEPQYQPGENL

BXPC-3 = experiment: Antiproliferative activity against human BxPC3 cells after 72 hrs; conditions: BXPC-3, 72 h
[11] = Oral bioavailability in mouse at 20 mg/kg; type: ADME, organism-based; conditions: in vivo
[12] = Half life in mouse at 10 mg/kg, iv; type: ADME, organism-based; parameters: dose 10 mg/kg, route intravenous; conditions: in vivo
Summary of the method: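 Single iv dose of 10 mg/kg to mice, vehicle DMSO/Tween 80/normal saline. Clearance and half-life were derived from plasma concentration-time data. Average of three runs.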

[13] = biological target: Hepatocyte growth factor receptor (Mus musculus) (UniProt P16056); experiment: Inhibition of TPR-c-Met phosphorylation expressed in mouse […] cells assessed as ERK1/2 phosphorylation at 0.1 to 3 uM after 4 hrs by Western blotting; type: cell-based; summary of the method: as §2
NCI-H1993 = experiment: Antiproliferative activity against human NCI-H1993 cells after 72 hrs; conditions: NCI-H1993, 72 h
BaF3 = experiment: Antiproliferative activity against mouse BAF3 cells expressing TPR-Met after 72 hrs in presence of IL-3; type: functional, cell-based; conditions: BaF3, 72 h
Summary of the method: (§4)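 Cells were seeded and exposed next day to a range of compound concentrations for 72 h. Proliferation was read by sulforhodamine B or MTT assay, and IC50 derived.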

NIH3T3 = experiment: Antiproliferative activity against mouse NIH/3T3 cells expressing TPR-Met after 72 hrs; type: functional, cell-based; conditions: NIH3T3, 72 h; summary of the method: as §4

IC50 [1]: > 10 µM | inhibition [2]: Active | IC50 (SNU-5): 1 µM | inhibition [3]: Active | inhibition [4]: Active | Vd [5]: 16.7 L/kg | inhibition [6]: Active | inhibition [7]: Active | IC50 [8]: > 10 µM | IC50 [9]: > 10 µM | IC50 [10]: > 10 µM | IC50 (BXPC-3): 46 µM | bioavailability [11]: 37.5% | half-life [12]: 3.25 h | inhibition [13]: Active | IC50 (NCI-H1993): 5.3 µM | IC50 (BaF3): 12.2 µM
Compound: CC(=O)N1CCN(c2cnc3cc(C(F)(F)F)cc(NCc4cccc([N+](=O)[O-])c4)c3c2)CC1
Activity (Mus musculus): Non-toxic | IC50 (NIH3T3): 2 µM
